Data from ChEMBL document CHEMBL5058577, “EUbOPEN Chemogenomics Library 2 (Multiplex)” (2022).

Test system: U2OS
Assay: Multiplex assay against U2OS
Format: toxicity, cell-based
Conditions: human
How it was run: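 Four dyes were applied at seeding to live cells: Hoechst33342, BioTracker Green Microtubule Cytoskeleton Dye, MitoTracker Red and Annexin V Alexa Fluor 680. Imaging after compound addition used a CQ1 microscope at 37°C and 5% CO2. CellPathfinder machine-learning gating then sorted cells into Hoechst high-intensity objects or normal cells, normal cells into healthy, pyknosed or fragmented nuclei, and pyknosed cells into mitotic or apoptotic, with tubulin, mitochondrial-mass and membrane-permeability phenotypes given as per cents of healthy-nucleus cells.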

[1] = 12 h, 1 µM, compound concentration 1 uM, replicate 1
[2] = 12 h, 1 µM, compound concentration 1 uM, replicate 2
[3] = 12 h, 10 µM, compound concentration 10 uM, replicate 1
[4] = 12 h, 10 µM, compound concentration 10 uM, replicate 2
[5] = 24 h, 1 µM, compound concentration 1 uM, replicate 1
[6] = 24 h, 1 µM, compound concentration 1 uM, replicate 2
[7] = 24 h, 10 µM, compound concentration 10 uM, replicate 1
[8] = 24 h, 10 µM, compound concentration 10 uM, replicate 2
[9] = 48 h, 1 µM, compound concentration 1 uM, replicate 1
[10] = 48 h, 1 µM, compound concentration 1 uM, replicate 2
[11] = 48 h, 10 µM, compound concentration 10 uM, replicate 1
[12] = 48 h, 10 µM, compound concentration 10 uM, replicate 2

CC[C@@H](C)Nc1nc(C)nc2c(-c3ccc(OC)nc3C)c(C)nn12 [PEXACERFONT]
Population Apoptotic (%) [1]: 73% | Population Fragmented Nuclei (%) [1]: 24% | Population Healthy Nuclei (%) [1]: 66% | Population Hoechst High Intensity Objects (%) [1]: 3% | Population Membrane Permeable-Phenotype (%) [1]: 2% | Population Mitochondria Different-Phenotype (%) [1]: 3% | Population Mitotic Cells (%) [1]: 26% | Population Normal (%) [1]: 96% | Population Pyknosed Nuclei (%) [1]: 9% | Population Tubulin-Different-Phenotype (%) [1]: 2% | Total Cell Count [1]: 258 | Population Apoptotic (%) [2]: 87% | Population Fragmented Nuclei (%) [2]: 17% | Population Healthy Nuclei (%) [2]: 76% | Population Hoechst High Intensity Objects (%) [2]: 0% | Population Membrane Permeable-Phenotype (%) [2]: 1% | Population Mitochondria Different-Phenotype (%) [2]: 0% | Population Mitotic Cells (%) [2]: 12% | Population Normal (%) [2]: 99% | Population Pyknosed Nuclei (%) [2]: 5% | Population Tubulin-Different-Phenotype (%) [2]: 0% | Total Cell Count [2]: 136 | Population Apoptotic (%) [3]: 90% | Population Fragmented Nuclei (%) [3]: 26% | Population Healthy Nuclei (%) [3]: 64% | Population Hoechst High Intensity Objects (%) [3]: 1% | Population Membrane Permeable-Phenotype (%) [3]: 2% | Population Mitochondria Different-Phenotype (%) [3]: 1% | Population Mitotic Cells (%) [3]: 9% | Population Normal (%) [3]: 98% | Population Pyknosed Nuclei (%) [3]: 8% | Population Tubulin-Different-Phenotype (%) [3]: 1% | Total Cell Count [3]: 265 | Population Fragmented Nuclei (%) [4]: 21% | Population Healthy Nuclei (%) [4]: 70% | Population Membrane Permeable-Phenotype (%) [4]: 12% | Population Mitochondria Different-Phenotype (%) [4]: 7% | Population Mitotic Cells (%) [4]: 10% | Population Pyknosed Nuclei (%) [4]: 7% | Population Tubulin-Different-Phenotype (%) [4]: 4% | Total Cell Count [4]: 128 | Population Apoptotic (%) [5]: 80% | Population Fragmented Nuclei (%) [5]: 21% | Population Healthy Nuclei (%) [5]: 69% | Population Hoechst High Intensity Objects (%) [5]: 2% | Population Membrane Permeable-Phenotype (%) [5]: 5% | Population Mitochondria Different-Phenotype (%) [5]: 2% | Population Mitotic Cells (%) [5]: 20% | Population Normal (%) [5]: 97% | Population Pyknosed Nuclei (%) [5]: 8% | Population Tubulin-Different-Phenotype (%) [5]: 2% | Total Cell Count [5]: 346 | Population Apoptotic (%) [6]: 85% | Population Fragmented Nuclei (%) [6]: 16% | Population Healthy Nuclei (%) [6]: 75% | Population Membrane Permeable-Phenotype (%) [6]: 3% | Population Mitochondria Different-Phenotype (%) [6]: 6% | Population Mitotic Cells (%) [6]: 14% | Total Cell Count [6]: 172 | Population Apoptotic (%) [7]: 80% | Population Fragmented Nuclei (%) [7]: 21% | Population Healthy Nuclei (%) [7]: 71% | Population Hoechst High Intensity Objects (%) [7]: 2% | Population Membrane Permeable-Phenotype (%) [7]: 5% | Population Mitochondria Different-Phenotype (%) [7]: 3% | Population Mitotic Cells (%) [7]: 19% | Population Normal (%) [7]: 97% | Population Pyknosed Nuclei (%) [7]: 7% | Population Tubulin-Different-Phenotype (%) [7]: 4% | Total Cell Count [7]: 307 | Population Apoptotic (%) [8]: 92% | Population Fragmented Nuclei (%) [8]: 14% | Population Healthy Nuclei (%) [8]: 77% | Population Hoechst High Intensity Objects (%) [8]: 0% | Population Membrane Permeable-Phenotype (%) [8]: 7% | Population Mitotic Cells (%) [8]: 7% | Population Normal (%) [8]: 99% | Population Pyknosed Nuclei (%) [8]: 8% | Population Tubulin-Different-Phenotype (%) [8]: 3% | Total Cell Count [8]: 159 | Population Apoptotic (%) [9]: 88% | Population Fragmented Nuclei (%) [9]: 16% | Population Healthy Nuclei (%) [9]: 75% | Population Hoechst High Intensity Objects (%) [9]: 1% | Population Membrane Permeable-Phenotype (%) [9]: 3% | Population Mitochondria Different-Phenotype (%) [9]: 1% | Population Mitotic Cells (%) [9]: 11% | Population Normal (%) [9]: 98% | Population Pyknosed Nuclei (%) [9]: 7% | Population Tubulin-Different-Phenotype (%) [9]: 1% | Total Cell Count [9]: 476 | Population Apoptotic (%) [10]: 91% | Population Healthy Nuclei (%) [10]: 73% | Population Hoechst High Intensity Objects (%) [10]: 2% | Population Membrane Permeable-Phenotype (%) [10]: 5% | Population Mitochondria Different-Phenotype (%) [10]: 4% | Population Mitotic Cells (%) [10]: 8% | Population Normal (%) [10]: 97% | Population Pyknosed Nuclei (%) [10]: 9% | Population Tubulin-Different-Phenotype (%) [10]: 4% | Total Cell Count [10]: 261 | Population Apoptotic (%) [11]: 94% | Population Fragmented Nuclei (%) [11]: 17% | Population Healthy Nuclei (%) [11]: 74% | Population Hoechst High Intensity Objects (%) [11]: 1% | Population Membrane Permeable-Phenotype (%) [11]: 4% | Population Mitochondria Different-Phenotype (%) [11]: 1% | Population Mitotic Cells (%) [11]: 5% | Population Normal (%) [11]: 98% | Population Pyknosed Nuclei (%) [11]: 8% | Population Tubulin-Different-Phenotype (%) [11]: 1% | Total Cell Count [11]: 478 | Population Apoptotic (%) [12]: 100% | Population Fragmented Nuclei (%) [12]: 13% | Population Healthy Nuclei (%) [12]: 77% | Population Membrane Permeable-Phenotype (%) [12]: 6% | Population Mitochondria Different-Phenotype (%) [12]: 3% | Population Mitotic Cells (%) [12]: 0% | Population Tubulin-Different-Phenotype (%) [12]: 2% | Total Cell Count [12]: 242
